In ChEMBL document CHEMBL1143681, “Bifunctional [2',6'-dimethyl-L-tyrosine1]endomorphin-2 analogues substituted at position 3 with alkylated phenylalanine derivatives yield potent mixed mu-agonist/delta-antagonist and dual mu-agonist/delta-agonist opioid ligands” (J Med Chem, 2007):
Where a SMILES comes first, the peptide text is derived from it. [ ]: non-standard residue; d: D form. Dmt = Cc1cc(O)cc(C)c1C[C@H](N)C(=O)O

Assays:
[1] = molecular target: Delta-type opioid receptor (Mus musculus) (UniProt P32300); test: Agonist activity at delta opioid receptor in mouse vas deferens assessed as inhibition of electrically-stimulated muscle contraction at 10000 nM; type: functional, tissue-based; parameters: scale not given: the % may be the effect or the level left
In short: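 Mouse vas deferens in organ bath, physiological buffer pH 7.5; maximal inhibition of electrically evoked contraction recorded at 10,000 nM.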

[2] = molecular target: T1, Delta-type opioid receptor (Mus musculus, UniProt P32300); test: Agonist activity at delta opioid receptor in mouse vas deferens assessed as inhibition of electrically-stimulated muscle contraction; type: functional, tissue-based
In short: (§1)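 Isolated tissue: myenteric plexus longitudinal muscle strips (2–3 cm) from small intestine of male Hartley guinea pigs (μ), or single mouse vas deferens (δ), in organ baths with balanced salt solution, pH 7.5. Inhibition of electrically evoked contraction; IC50 (nM) from dose-response curves, mean ± SE of five to six separate assays.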

[3] = molecular target: Mu-type opioid receptor (Cavia porcellus, UniProt P97266); test: Agonist activity at mu opioid receptor in Hartley guinea pig ileum assessed as inhibition of electrically-stimulated muscle contraction; type: functional, tissue-based; in short: as §1
[4] = molecular target: Delta-type opioid receptor (Rattus norvegicus, UniProt P33533); test: Displacement of [3H]deltorphin 2 from delta opioid receptor in Sprague-Dawley rat brain P2 synaptosome membrane; type: tissue-based
[5] = molecular target: Mu-type opioid receptor (Rattus norvegicus, UniProt P33535); test: Displacement of [3H]DAMGO from mu opioid receptor in Sprague-Dawley rat brain P2 synaptosome membrane; type: tissue-based
In short: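 Competition binding at equilibrium (2.5 h, 22 °C) on Sprague-Dawley rat (150–160 g) brain P2 synaptosomes, preincubated 60 min at 22 °C to remove endogenous opioids. Radioligands: 3.5 nM [3H]DAMGO (μ) or 1.9 nM [3H]deltorphin-II (δ); nonspecific with 2 µM unlabeled peptide. GF/C filtration; duplicates, 5–8 doses, several preparations. Ki by Cheng-Prusoff (Kd 3.5 nM DAMGO, 1.4 nM deltorphin-II).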

[6] = molecular target: Opioid receptors; mu & delta (Rattus norvegicus) (UniProt P33533+P33535); test: Selectivity for mu opioid receptor over delta opiod receptor in Sprague-Dawley rat brain P2 synaptosome membrane; type: tissue-based
[7] = molecular target: Kappa-type opioid receptor (Cavia porcellus, UniProt P41144); test: Displacement of [3H]U-69593 from kappa opioid receptor in Hartley guinea pig cerebellum P2 synaptosome membrane; type: tissue-based
[8] = molecular target: T1, Delta-type opioid receptor; test: Antagonist activity at delta opioid receptor in mouse vas deferens assessed as inhibition of deltorphin 2-induced response; type: functional, tissue-based; details: read-out: pA2 (converted)
In short: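 Single mouse vas deferens in organ bath, pH 7.5 buffer; δ antagonism measured against deltorphin II-induced inhibition of electrically evoked contraction. pA2 from Schild plot: negative log molar concentration needed to double deltorphin II concentration for the original response.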

Chain of Delta-type opioid receptor (Rattus norvegicus, UniProt P33533) (P33533 whole entry): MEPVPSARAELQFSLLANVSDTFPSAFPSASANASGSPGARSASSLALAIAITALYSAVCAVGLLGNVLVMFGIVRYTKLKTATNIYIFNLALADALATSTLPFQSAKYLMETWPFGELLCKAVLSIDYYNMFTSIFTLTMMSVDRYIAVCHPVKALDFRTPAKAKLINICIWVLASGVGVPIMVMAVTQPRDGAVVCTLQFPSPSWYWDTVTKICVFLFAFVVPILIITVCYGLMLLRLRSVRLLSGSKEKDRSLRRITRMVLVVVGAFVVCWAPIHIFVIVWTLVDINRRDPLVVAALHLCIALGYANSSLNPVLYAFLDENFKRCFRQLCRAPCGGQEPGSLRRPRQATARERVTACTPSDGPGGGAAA
Chain of Opioid receptors; mu & delta (Rattus norvegicus) (P33533 whole entry, looked up): as the sequence (P33533 whole entry) above
Chain of Opioid receptors; mu & delta (Rattus norvegicus) (P33535 whole entry, looked up): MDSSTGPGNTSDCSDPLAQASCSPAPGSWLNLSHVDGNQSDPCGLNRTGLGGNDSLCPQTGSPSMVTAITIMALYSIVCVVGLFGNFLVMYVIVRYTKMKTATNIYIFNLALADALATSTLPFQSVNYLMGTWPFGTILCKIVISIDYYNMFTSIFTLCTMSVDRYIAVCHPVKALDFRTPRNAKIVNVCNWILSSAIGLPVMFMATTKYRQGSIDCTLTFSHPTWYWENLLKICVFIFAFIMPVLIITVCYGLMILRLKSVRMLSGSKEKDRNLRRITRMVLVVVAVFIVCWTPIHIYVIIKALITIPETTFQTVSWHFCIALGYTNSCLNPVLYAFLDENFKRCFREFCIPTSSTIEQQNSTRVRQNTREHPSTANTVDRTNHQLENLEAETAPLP
Chain of Delta-type opioid receptor (Mus musculus) (P32300 whole entry): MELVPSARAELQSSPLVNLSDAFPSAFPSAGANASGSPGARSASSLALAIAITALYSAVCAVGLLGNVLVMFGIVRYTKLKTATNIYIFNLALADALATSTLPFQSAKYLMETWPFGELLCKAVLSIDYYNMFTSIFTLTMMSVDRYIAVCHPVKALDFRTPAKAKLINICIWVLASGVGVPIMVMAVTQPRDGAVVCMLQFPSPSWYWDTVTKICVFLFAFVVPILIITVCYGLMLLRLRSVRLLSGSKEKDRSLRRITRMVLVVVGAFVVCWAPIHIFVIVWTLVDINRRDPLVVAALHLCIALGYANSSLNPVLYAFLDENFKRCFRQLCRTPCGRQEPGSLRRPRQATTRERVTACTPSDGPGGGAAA
T1 sequence (P32300 whole entry): as above
Chain of Kappa-type opioid receptor (P41144 whole entry): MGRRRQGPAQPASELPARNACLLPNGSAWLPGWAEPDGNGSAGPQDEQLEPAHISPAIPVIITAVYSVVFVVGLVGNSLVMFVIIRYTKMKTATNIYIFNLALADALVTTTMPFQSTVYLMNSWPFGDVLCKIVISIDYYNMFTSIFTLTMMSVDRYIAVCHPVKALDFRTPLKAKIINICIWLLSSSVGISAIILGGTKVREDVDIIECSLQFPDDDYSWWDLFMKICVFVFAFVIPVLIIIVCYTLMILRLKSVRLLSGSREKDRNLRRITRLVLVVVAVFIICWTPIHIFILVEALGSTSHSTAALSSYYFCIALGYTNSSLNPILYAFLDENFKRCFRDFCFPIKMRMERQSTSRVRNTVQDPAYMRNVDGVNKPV
Chain of Mu-type opioid receptor (Cavia porcellus, UniProt P97266) (P97266 whole entry): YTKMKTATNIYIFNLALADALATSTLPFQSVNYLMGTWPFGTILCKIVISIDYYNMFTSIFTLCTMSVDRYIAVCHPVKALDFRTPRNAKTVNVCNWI
Chain of Mu-type opioid receptor (Rattus norvegicus, UniProt P33535) (P33535 whole entry): as the sequence (P33535 whole entry, looked up) above

Row | SMILES | Activity [1] | IC50 [2] | IC50 [3] | Ki [4] | Ki [5] | Ratio Ki [6] | Ki [7] | Kb [8]
1 | Cc1cc(C)cc(C[C@H](NC(=O)[C@@H]2CCCN2C(=O)[C@@H](N)Cc2ccc(O)cc2)C(=O)N[C@@H](Cc2ccccc2)C(N)=O)c1 | > 8% | > 10000 nM | 389 nM | 3450 nM | 6.19 nM | 558 |  | 
2 | Cc1cc(O)cc(C)c1C[C@H](N)C(=O)N1CCC[C@H]1C(=O)N[C@@H](Cc1c(C)cccc1C(C)C)C(=O)N[C@@H](Cc1ccccc1)C(N)=O |  | 5.56 nM | 0.2 nM | 4.61 nM | 0.32 nM | 14 | 205 nM | 
3 | Cc1cc(O)cc(C)c1C[C@H](N)C(=O)N1CCC[C@H]1C(=O)N[C@@H](Cc1ccccc1)C(=O)N[C@@H](Cc1ccccc1)C(N)=O |  | 0.59 nM | 0.26 nM | 99.2 nM | 0.26 nM | 382 | 489 nM | 
4 | CCc1cccc(C)c1C[C@H](NC(=O)[C@@H]1CCCN1C(=O)[C@@H](N)Cc1c(C)cc(O)cc1C)C(=O)N[C@@H](Cc1ccccc1)C(N)=O |  | 0.51 nM | 0.17 nM | 3.03 nM | 0.21 nM | 14 | 278 nM | 
5 | Cc1cc(C)cc(C[C@H](NC(=O)[C@@H]2CCCN2C(=O)[C@@H](N)Cc2c(C)cc(O)cc2C)C(=O)N[C@@H](Cc2ccccc2)C(N)=O)c1 | > 7.1% | > 10000 nM | 14.4 nM | 11.6 nM | 0.11 nM | 105 | 830 nM | 170 nM
6 | Cc1cc(C)c(C[C@H](NC(=O)[C@@H]2CCCN2C(=O)[C@@H](N)Cc2c(C)cc(O)cc2C)C(=O)N[C@@H](Cc2ccccc2)C(N)=O)c(C)c1 | > 22.2% | > 10000 nM | 0.21 nM | 1.83 nM | 0.18 nM | 10 | 172 nM | 0.891 nM
7 | Cc1cc(C)c(C[C@H](NC(=O)[C@@H]2CCCN2C(=O)[C@@H](N)Cc2ccc(O)cc2)C(=O)N[C@@H](Cc2ccccc2)C(N)=O)c(C)c1 | > 36.2% | > 10000 nM | 1.9 nM | 1360 nM | 0.44 nM | 3090 |  | 
8 | Cc1cc(O)cc(C)c1C[C@H](NC(=O)[C@@H]1CCCN1C(=O)[C@@H](N)Cc1c(C)cc(O)cc1C)C(=O)N[C@@H](Cc1ccccc1)C(N)=O (H-[Dmt]P[Dmt]F-NH2) |  | > 10000 nM | 1.94 nM | 80.8 nM | 0.092 nM |  | 998 nM | 87.1 nM
9 | Cc1ccccc1C[C@H](NC(=O)[C@@H]1CCCN1C(=O)[C@@H](N)Cc1ccc(O)cc1)C(=O)N[C@@H](Cc1ccccc1)C(N)=O |  | 15.7 nM | 1.33 nM | 1740 nM | 0.22 nM | 7880 |  | 
10 | Cc1ccccc1C[C@H](NC(=O)[C@@H]1CCCN1C(=O)[C@@H](N)Cc1c(C)cc(O)cc1C)C(=O)N[C@@H](Cc1ccccc1)C(N)=O | 0% | > 10000 nM | 0.16 nM | 4.61 nM | 0.18 nM | 26 | 176 nM | 257 nM
11 | CCc1cccc(C)c1C[C@H](NC(=O)[C@@H]1CCCN1C(=O)[C@@H](N)Cc1ccc(O)cc1)C(=O)N[C@@H](Cc1ccccc1)C(N)=O |  | 277 nM | 2.35 nM | 491 nM | 0.46 nM | 1070 |  | 
12 | Cc1cc(O)ccc1C[C@H](NC(=O)[C@@H]1CCCN1C(=O)[C@@H](N)Cc1c(C)cc(O)cc1C)C(=O)N[C@@H](Cc1ccccc1)C(N)=O | < 1% |  |  |  |  | 878 |  | 
13 | Cc1cc(O)cc(C)c1C[C@H](NC(=O)[C@@H]1CCCN1C(=O)[C@@H](N)Cc1ccc(O)cc1)C(=O)N[C@@H](Cc1ccccc1)C(N)=O (H-YP[Dmt]F-NH2) |  | 978 nM | 541 nM | 3020 nM | 2.63 nM |  |  | 
14 | Cc1cc(O)ccc1C[C@H](NC(=O)[C@@H]1CCCN1C(=O)[C@@H](N)Cc1ccc(O)cc1)C(=O)N[C@@H](Cc1ccccc1)C(N)=O |  |  |  |  |  | 1150 |  | 
15 | Cc1cccc(C)c1C[C@H](NC(=O)[C@@H]1CCCN1C(=O)[C@@H](N)Cc1ccc(O)cc1)C(=O)N[C@@H](Cc1ccccc1)C(N)=O |  | 1.39 nM | 0.38 nM | 1440 nM | 0.044 nM | 32700 | > 4000 nM | 
16 | Cc1cccc(C(C)C)c1C[C@H](NC(=O)[C@@H]1CCCN1C(=O)[C@@H](N)Cc1ccc(O)cc1)C(=O)N[C@@H](Cc1ccccc1)C(N)=O |  |  | 2.74 nM | 543 nM | 0.45 nM | 1220 |  | 
17 | Cc1cccc(C)c1C[C@H](NC(=O)[C@@H]1CCCN1C(=O)[C@@H](N)Cc1c(C)cc(O)cc1C)C(=O)N[C@@H](Cc1ccccc1)C(N)=O |  |  | 0.12 nM | 2.27 nM | 0.069 nM | 33 | 94.2 nM | 7.08 nM
